This is an account of results in PubChem BioAssay.

Structures are written as SMILES. Calls of active or inactive are those of the source.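 The calls were made as follows, unless noted: active = GFP response above 150% of the DMSO level; inconclusive = fewer than 70 events counted for a yeast strain; inactive = the rest.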

Test [1] in a line: RPL19A-GFP modulators, yeast TOR pathway, confirmation, cell-based, S. cerevisiae, flow cytometry, cherry picks, mother/daughter gates (AID 2270;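 active = GFP response below 50% of the DMSO control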). The conditions noted are these: S. cerevisiae RPL19A-GFP strain, 3 h, at 10 µM, stronger effect = lower value, 100 = same GFP as DMSO wells. (A flow cytometer gives signals particle by particle.)
A short description of test [2]: LAP4-GFP expression modulators in yeast, confirmation, cell-based, cherry picks, flow cytometry, mother/daughter gates (AID 2271;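 active = GFP response above 150% of the DMSO control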;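 also: ratio of sample to DMSO plate mean so 100% equals DMSO level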). The settings on record: S. cerevisiae LAP4-GFP strain, 3 h, at 10 µM, stronger effect = higher value, 100 means same as DMSO control. Put shortly: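 Material: Alexa Fluor 633-labelled Saccharomyces cerevisiae GFP-fusion strain, single-plex | Amount: Yeast cells seeded at OD600 of 0.2 | Buffer or medium: SC growth medium | Schedule: 3 h exposure, 30 °C | Measured by: HT flow cytometry, GFP fluorescence channel | Evaluation: % GFP response vs DMSO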

A short description of test [3]: modulators of MEP2-GFP levels in yeast, confirmation, S. cerevisiae, flow cytometry GFP, cherry picks (AID 2272;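 active = GFP response above 150% of the DMSO control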;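 also: ratio of well signal to plate DMSO mean so 100% equals DMSO level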). The settings on record: S. cerevisiae MEP2-GFP strain, 3 h, at 10 µM, stronger effect = higher value.
Test [4] is described as follows: AGP1-GFP expression modulators, hit retest, confirmation, cell-based, flow cytometry, S. cerevisiae, cherry picks (AID 2273).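 Also: median GFP channel fluorescence over the whole cell population gate.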 The settings on record: S. cerevisiae AGP1-GFP strain, 3 h, at 10 µM.
The nature of test [5]: modulators of CIT2-GFP expression in yeast, confirmation, S. cerevisiae, GFP fusion, cherry picks, mother/daughter gates (AID 2274). The conditions noted are these: S. cerevisiae CIT2-GFP strain, flow cytometry, 3 h, at 10 µM, stronger effect = higher value.
Setting [6] is: measured here: daughter cell gate.
[7] abbreviates: measured here: mother cell gate.
The mark [8] stands for this setting: measured here: daughter cell gate response.
The mark [9] stands for this setting: measured here: mother cell gate response.

For the molecule `CCOC(=O)c1csc(Nc2nc3ccc(F)cc3s2)n1`, the GFP response vs DMSO is 94.6% (inactive) in test [1], 95.2% in test [1] (setting [6]), 94.2% in test [1] (setting [7]) and 99% (inactive) in test [3]. Further, the GFP response relative to DMSO is 103% (inactive) in test [2], 102% in test [2] (setting [8]) and 104% in test [2] (setting [9]). The GFP response, % of DMSO is 93.4% (inactive) in test [4], 95.9% (inactive) in test [5], 97.4% in test [5] (setting [6]) and 95.6% in test [5] (setting [7]).

Consider `O=C(NC(=S)NNC(=O)c1ccc(Cl)cc1Cl)c1cccnc1`, for which the GFP response vs DMSO was 102% (inactive) in test [1], 103% in test [1] (setting [6]), 102% in test [1] (setting [7]) and 101% (inactive) in test [3]. The GFP response relative to DMSO was 97.3% (inactive) in test [2], 96.6% in test [2] (setting [8]) and 98.2% in test [2] (setting [9]). The GFP response, % of DMSO in test [4] was 104% (inactive); in test [5], 98.4% (inactive); in test [5] (setting [6]), 100%; in test [5] (setting [7]), 96.7%.

In the case of `CCOc1ccc(C(C)=O)cc1N1C(=O)C2C3C=CC(O3)C2C1=O` (centres undefined), the GFP response vs DMSO in test [1] was 100% (inactive); in test [1] (setting [6]), 105%; in test [1] (setting [7]), 95.6%; in test [3], 103% (inactive). In addition, the values for the GFP response relative to DMSO in test [2], in test [2] (setting [8]) and in test [2] (setting [9]) were 136% (inactive), 132% and 136%, respectively. In addition, the GFP response, % of DMSO in test [4] is 97.9% (inactive); in test [5], 110% (inactive); in test [5] (setting [6]), 110%; in test [5] (setting [7]) it was 104%.

With `CCOC(=O)C1CCCN(c2nc3c(C)cccn3c(=O)c2/C=C(\C#N)C(=O)NCc2ccco2)C1` (centres undefined), the GFP response vs DMSO in test [1] is 102% (inactive); in test [1] (setting [6]), 101%; in test [1] (setting [7]) it was 101%; in test [3], 114% (inactive). The GFP response relative to DMSO was 101% (inactive) in test [2], 102% in test [2] (setting [8]) and 99.5% in test [2] (setting [9]). Further, the GFP response, % of DMSO in test [4] was 95.2% (inactive); in test [5], 104% (inactive); in test [5] (setting [6]), 104%; in test [5] (setting [7]), 100%.

As to `COc1ccc(/C=N/Nc2nc(-c3cccnc3)nc3ccccc23)cc1OC`, the GFP response vs DMSO was 100% (inactive) in test [1], 99.3% in test [1] (setting [6]), 102% in test [1] (setting [7]) and 137% (inactive) in test [3]. Also, the results for the GFP response relative to DMSO in test [2], in test [2] (setting [8]) and in test [2] (setting [9]) were 129% (inactive), 130% and 129%, respectively. Further, the GFP response, % of DMSO is 104% (inactive) in test [4], 144% (inactive) in test [5], 143% in test [5] (setting [6]) and 141% in test [5] (setting [7]).

Take `O=C(c1ccccc1F)N1CCN(c2ccccc2)CC1`: the GFP response vs DMSO is 97% (inactive) in test [1], 97.9% in test [1] (setting [6]), 97.6% in test [1] (setting [7]) and 105% (inactive) in test [3]. The values for the GFP response relative to DMSO in test [2], in test [2] (setting [8]) and in test [2] (setting [9]) were 99.2% (inactive), 101% and 98.3%, respectively. The GFP response, % of DMSO in test [4] is 95.2% (inactive); in test [5] it was 98.3% (inactive); in test [5] (setting [6]) it was 101%; in test [5] (setting [7]) it was 98.5%.

Take `COc1ccc(C(c2c(C)[nH]n(C(N)=S)c2=O)C(C#N)C#N)cc1` (centres undefined): the GFP response vs DMSO in test [1] is 105% (inactive); in test [1] (setting [6]), 96.2%; in test [1] (setting [7]) it was 98.8%; in test [3] it was 104% (inactive). Also, the GFP response relative to DMSO in test [2] is 317% (active); in test [2] (setting [8]), 246%; in test [2] (setting [9]) it was 299%. Besides, the GFP response, % of DMSO in test [4] is 101% (inactive); in test [5] it was 89.2% (inactive); in test [5] (setting [6]), 92.7%; in test [5] (setting [7]) it was 79.3%.

For the molecule `O=S(=O)(Nc1cccc(-c2ccc(N3CCCCCC3)nn2)c1)c1ccccc1F`, the GFP response vs DMSO in test [1] is 101% (inactive); in test [1] (setting [6]), 99.3%; in test [1] (setting [7]), 101%; in test [3], 99% (inactive). In addition, the GFP response relative to DMSO is 95.7% (inactive) in test [2], 95.9% in test [2] (setting [8]) and 95.2% in test [2] (setting [9]). The GFP response, % of DMSO is 107% (inactive) in test [4], 100% (inactive) in test [5], 101% in test [5] (setting [6]) and 101% in test [5] (setting [7]).

In the case of `O=C(CCS(=O)(=O)Cc1ccccc1F)NCCc1ccc(Cl)cc1`, the GFP response vs DMSO in test [1] is 97.8% (inactive); in test [1] (setting [6]) it was 102%; in test [1] (setting [7]) it was 93.7%; in test [3], 101% (inactive). Besides, the GFP response relative to DMSO in test [2] is 101% (inactive); in test [2] (setting [8]) it was 99%; in test [2] (setting [9]) it was 101%. Besides, the GFP response, % of DMSO in test [4] was 99.1% (inactive); in test [5], 100% (inactive); in test [5] (setting [6]), 99.3%; in test [5] (setting [7]), 99.3%.

Take `O=C(Nc1cccnc1)c1ccc(-c2ccc(Cl)cc2)o1`: the GFP response vs DMSO in test [1] was 97.2% (inactive); in test [1] (setting [6]) it was 93.9%; in test [1] (setting [7]), 97.7%; in test [3], 97.8% (inactive). The GFP response relative to DMSO in test [2] is 101% (inactive); in test [2] (setting [8]), 100%; in test [2] (setting [9]), 103%. Further, the GFP response, % of DMSO is 94.1% (inactive) in test [4], 100% (inactive) in test [5], 98.1% in test [5] (setting [6]) and 99.8% in test [5] (setting [7]).

For the molecule `CNC(=O)/C(C#N)=C/c1c(N2CC(C)OC(C)C2)nc2ccccn2c1=O` (centres undefined), the GFP response vs DMSO in test [1] is 97.6% (inactive); in test [1] (setting [6]), 88.7%; in test [1] (setting [7]), 90.1%; in test [3], 101% (inactive). Further, the GFP response relative to DMSO in test [2] was 94.4% (inactive); in test [2] (setting [8]) it was 92.6%; in test [2] (setting [9]), 92%. Besides, the GFP response, % of DMSO in test [4] was 110% (inactive); in test [5], 98.8% (inactive); in test [5] (setting [6]), 95.6%; in test [5] (setting [7]) it was 85.8%.

`CCCCOc1c(Br)cc(/C=C2\N=C(C)OC2=O)cc1OCC`: the GFP response vs DMSO in test [1] is 97.8% (inactive); in test [1] (setting [6]), 98.4%; in test [1] (setting [7]) it was 97.7%; in test [3], 100% (inactive). The results for the GFP response relative to DMSO in test [2], in test [2] (setting [8]) and in test [2] (setting [9]) were 106% (inactive), 102% and 106%, respectively. Moreover, the GFP response, % of DMSO was 101% (inactive) in test [4], 98.3% (inactive) in test [5], 99.1% in test [5] (setting [6]) and 98.5% in test [5] (setting [7]).

Regarding `CCOC(=O)Cn1cc(/C=C/[N+](=O)[O-])c2ccccc21`, the GFP response vs DMSO in test [1] is 95.8% (inactive); in test [1] (setting [6]), 92.7%; in test [1] (setting [7]) it was 93.5%; in test [3] it was 99.3% (inactive). Besides, the GFP response relative to DMSO in test [2] is 160% (active); in test [2] (setting [8]), 153%; in test [2] (setting [9]), 157%. In addition, the GFP response, % of DMSO in test [4] was 95% (inactive); in test [5] it was 88.9% (inactive); in test [5] (setting [6]) it was 92.3%; in test [5] (setting [7]), 83.7%.

For the molecule `CNC(=O)/C(C#N)=C/c1c(N(Cc2ccccc2)Cc2ccccc2)nc2ccccn2c1=O`, the GFP response vs DMSO in test [1] is 97.3% (inactive); in test [1] (setting [6]) it was 98.1%; in test [1] (setting [7]), 96.9%; in test [3], 93.1% (inactive). For the same molecule, the GFP response relative to DMSO in test [2] was 100% (inactive); in test [2] (setting [8]), 99%; in test [2] (setting [9]), 101%. For the same molecule, the GFP response, % of DMSO in test [4] was 104% (inactive); in test [5], 100% (inactive); in test [5] (setting [6]) it was 101%; in test [5] (setting [7]) it was 99.3%.
